Bioassay records as filed in PubChem BioAssay.
Compounds with a hit are over-represented: about 12% of the library has one in this group of screens.
MT stabilizer: microtubule stabilizers in HeLa cells; HeLa tubulin immunostaining HCS, 24 h; share of cells brighter than vehicle mean+2SD; % tubulin-high responders, % at 10 µM; hit rate 0.83% among 200,000;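 active means plate Z-score above 3 for both tubulin-high and condensed-nucleus cell shares, with cell loss under 80%, at 10 µM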;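 further: anti alpha tubulin signal scored within the nucleus-defined area of each cell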
b-catenin transl: alters nuclear translocation of beta-catenin in HeLa cells | immunofluorescence imaging | nuclear translocation activity, % at 5 µM | hit rate 0.3% among 190,000 | AID 1665;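 active means nuclear translocation activity above 50% at 5 µM, with a well cell count of 50 or more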;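 further: per-cell ratio of nuclear to cytoplasmic median beta-catenin stain intensity; plate controls were DMSO negative control for no effect and GSK-3 inhibitor IX positive control for full effect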
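Read-out: Nuclear/cytoplasmic beta-catenin signal ratio, % activation | Assay system: Human HeLa cell line | Times: 24 h compound exposure at 37°C, 5% CO2 | Signal: Fluorescence imaging of beta-catenin antibody stain plus DAPI | Dosing: 5 µM primary, 0.02–20 µM confirmation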
Lmaj promast: reduces viability of Leishmania major promastigotes; AID 1063; inhibition, % at 10 µM; resazurin fluorescence viability; hit rate 9% among 200,000; in the data active means inhibition above about 50%;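 further: promastigotes grown with compound for 44 hours at 28 °C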
CHOP inhibitor: inhibitors of CHOP induction in ER stress response; CHO-K1 CHOP-promoter luciferase, tunicamycin-induced, 15-18 h; AID 2732; hit rate 3.8% among 220,000; inhibition, % at 10 µM;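 active means compounds that reduced the stress-induced luciferase reporter signal by more than about 70% of percent inhibition, limit read from the data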;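 further: 0% = tunicamycin plus vehicle and 100% = wells without tunicamycin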
Dynein cargo inh: blocks dynein driven cargo transport along microtubules. 3617.4 mouse cells, GR-EGFP nuclear translocation imaging; test concentration mostly 20 µM; stimulated with dexamethasone, 1 µM; hits give low values. hit rate 0.47% among 220,000. z-score, hits read low;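 active means plate z-score of nuclear minus cytoplasmic receptor signal below a set negative limit, without overly bright fluorescence or cell loss, cut at about -3.5 in these data, passing the limit was not always enough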;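 further: z-score of nuclear minus cytoplasmic ring GR-EGFP intensity difference per well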
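Buffer or medium: tetracycline-free induction medium containing charcoal-stripped FBS / Reagent: dexamethasone agonist, 1.0 µM final, for 30 min / Technique: automated 10x imaging of fixed Hoechst-stained cells / Times: induction 48 h, compound 1 h, agonist 30 min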
Autophagy HCS: autophagy modulation, high-content screen; MEF GFP-LC3 puncta imaging; test concentration mostly 10 µM; hit rate 0.98% among 190,000; AID 463193; calls only at 10 µM (by protocol);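 active means percentage of spot-positive cells more than 3 SD above its plate mean, without a fluorescence outlier flag or 80% toxicity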;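 further: spot-positive cell cutoff set from DMSO-treated cells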
* hit, by the source's call; i = inactive; . = not tested or not shown; + = active, no number.

SMILES | MT stabilizer | b-catenin transl | Lmaj promast | CHOP inhibitor | Dynein cargo inh | Autophagy HCS
Cc1nc2ccccc2c(=O)n1NC(=O)Cc1ccccc1 | 2 | . | 2 | . | -0.057 | i
Cc1ccc(N=C2NC(=O)/C(=C/c3cn(C)c4ccccc34)S2)cc1C | 12 | 20 | 15 | 76* | 0.42 | i
CCOC(=O)CSc1nc(-c2ccccn2)ncc1OC | 3 | -1 | 1 | -39 | 0.068 | i
Cc1nn(C(C)(C)C)c(OC(=O)c2ccc(Br)o2)c1Sc1ccccc1 | 2 | -4 | 15 | 67 | 0.094 | i
O=C(Nc1ccccn1)c1ccc(Br)c(S(=O)(=O)N2CCCCC2)c1 | 1 | . | 4 | 42 | -0.65 | i
CCOC(=O)c1cnc(-n2nc(C)cc2C)nc1NNc1cc(-c2ccccc2)nc(C)n1 | 4 | -2 | 100* | 74* | 0.27 | i
COc1cccc2cc(C(C)N(CCCN3CCOCC3)C(=S)Nc3ccccc3C)oc12 (centres undefined) | 3 | -1 | 40 | 15 | -0.78 | i
COc1cc(NC(=O)C2CCCO2)c(OC)cc1NC(=O)c1ccccc1 (centres undefined) | 2 | . | 83* | -12 | 0.16 | i
CCCc1[nH][nH]c(=O)c1C(c1ccc(Cl)cc1)C(C#N)C#N (centres undefined) | 3 | 5 | 34 | 26 | -1.2 | i
CS(=O)(=O)N(CC(=O)Nc1cccc([N+](=O)[O-])c1)c1cccc(F)c1 | 3 | 1 | 11 | 16 | -0.29 | i
C=CCOc1c(Br)cc(CNc2ccc(NC(=O)CCC)cc2)cc1OCC | 2 | . | 87* | 34 | 2.1 | i
Cc1ccc(S(=O)(=O)N(C)C)cc1NC(=O)c1ccc2ccccc2n1 | . | -1 | . | -9 | 0.96 | .
O=c1[nH]c2cc(Cl)c(Cl)cc2[nH]c1=O | . | . | . | -25 | . | .
O=[N+]([O-])c1ccc(Cl)cc1N1CCCCC1 | 2 | 0 | 1 | 58 | 0.82 | +
O=C(CSc1nc2ccccc2c(=O)n1-c1ccc(F)c(Cl)c1)Nc1cccc(S(=O)(=O)N2CCOCC2)c1 | 3 | -4 | 41 | 19 | -0.77 | i
CC(C)(C)C1CCC(OC(=O)C[N+]2(C)CCCCC2)CC1 (centres undefined) | 4 | 0 | 75* | 9 | -0.59 | i
COc1ccc(/C=C/C(=O)NCCCc2ccccc2)cc1 | 2 | . | -6 | 26 | 0.26 | i
CCOC(=O)c1ccc2c(c1)N(Cc1ccccc1C)C(=O)c1ccccc1S2=O (centres undefined) | 8 | . | 99* | 42 | 0.29 | i
COc1ccc(-c2cc(C(F)(F)F)n3nc(C(=O)NCCCN4CCOCC4)cc3n2)cc1 | 3 | 1 | 57* | 24 | -0.51 | i
O=C(Nc1nnc(C2CC2)s1)c1cccnc1Oc1ccc(Cl)cc1 | . | 1 | . | 5 | -0.78 | .
FC(F)Oc1ccc(-c2c[n+]3c(n2-c2ccccc2)CCCCC3)cc1 | . | 0 | . | 0 | 0.37 | .
COc1ccc(NC(=O)Nc2ccc(N(C)C)cc2)cc1 | 3 | 2 | 4 | 11 | -0.65 | i
COc1cccc(CN(C)Cc2nc(Cc3ccccc3Cl)no2)c1 | 3 | 0 | 3 | -6 | -0.74 | i
CCOC(=O)C1=C(Nc2ccccc2)CC(C)(O)C(C(=O)OCC)C1c1ccc(Cl)cc1 (centres undefined) | 4 | 2 | 5 | 15 | -0.22 | i
Cc1c(/C=C/C(=O)c2ccc(Cl)s2)cnn1C | 3 | 2 | 20 | -4 | -1.8 | i
SMILES | MT stabilizer | b-catenin transl | Lmaj promast | CHOP inhibitor | Dynein cargo inh | Autophagy HCS
CCCCn1c(=N)n(CC(=O)c2ccc([N+](=O)[O-])cc2)c2ccccc21 | 6 | -1 | 81* | 33 | -0.72 | +
CCN=C1S/C(=C\c2ccc(OC)c(OCC)c2)C(=O)N1CC | 2 | . | 70* | 26 | 0.89 | i
COc1ccc(Cl)cc1S(=O)(=O)N1CCN(Cc2ccc3c(c2)OCO3)CC1 | 3 | . | 72* | 73* | -0.53 | i
O=C(NC12CC3CC(CC(C3)C1)C2)c1ccc(-c2cccc(Cl)c2)o1 | 1 | 0 | 22 | 15 | 0.28 | i
COC(=O)c1ccc(N(C(=O)c2ccco2)C(C(=O)NC2CCCC2)c2ccco2)cc1 (centres undefined) | 2 | 2 | 14 | -23 | 0.97 | i
Cc1cc(-c2c(C)[nH]n(-c3ccccc3)c2=O)n[nH]1 | 2 | 0 | 1 | -29 | -0.18 | i
COc1ccc(CCNC(=O)CSc2nncs2)cc1 | 2 | . | 59* | 14 | 0.64 | i
COc1ccc(OC)c(C2C(C(=O)c3ccccc3)=C(C)Nc3nc4ccccc4n32)c1 (centres undefined) | 6 | 0 | 79* | 19 | 3.4 | i
COc1cc(C(=O)NC2CCCCC2)ccc1OCc1ccc(Cl)cc1Cl | 1 | . | 74* | 85* | -0.9 | i
O=C(CCNc1cccc(C(F)(F)F)c1)c1ccco1 | 2 | 2 | 85* | 29 | -0.87 | i
COc1cc(C(=O)N/N=C/c2ccsc2C)cc(OC)c1OC | 11 | 163* | -3 | -59 | -0.4 | i
CCSc1ccccc1C(=O)NCc1ccco1 | 3 | . | -1 | 25 | -0.53 | i
O=C1C2C3C=CC(C3)C2C(=O)N1c1ccccc1OS(=O)(=O)c1ccccc1 (centres undefined) | 2 | -1 | 63* | 28 | -0.29 | i
COc1ccc(CN2CCc3ccccc3C2)c(OC)c1 | . | 1 | . | 13 | -0.52 | .
CCOc1ccc(N=C2SC(C(=O)Nc3ccccc3C#N)C(N)=C2C(=O)Nc2ccc(Cl)cc2)cc1 (centres undefined) | 4 | 3 | -12 | 76* | -0.38 | i
CCCC(=O)Nc1cc(C(=O)O)ccc1Sc1ccccc1 | 1 | -1 | -9 | -2 | -1.3 | i
COc1ccc(CCNC(=O)CSc2nc(C)cs2)cc1 | 4 | -2 | -4 | 5 | 0.76 | i
CC(C1CCN(Cc2nc(C3CC3)no2)CC1)N1CCOCC1 (centres undefined) | 2 | 1 | 78* | 21 | -1.1 | i
O=C(NCc1ccco1)c1cccc(NC(=O)c2ccco2)c1 | 1 | -2 | 79* | 17 | -0.67 | i
O=C(CCN1CCCC1)Nc1ccccc1 | 2 | 4 | -2 | 33 | -0.65 | i
O=C(NCCN1C(=O)S/C(=C\c2ccc(Cl)c(Cl)c2)C1=O)c1ccc2c(c1)C(=O)N(Cc1ccncc1)C2=O | 3 | . | 14 | 88* | -1.2 | i
O=C(Nc1ccc(Cl)cn1)C1CCCN1S(=O)(=O)c1ccc(Cl)cc1 (centres undefined) | 3 | -6 | 53* | 55 | -0.67 | i
